Values joined by “and” are separate entries in the source; they are usually repeats but may differ in a detail not shown here. Equal entries are not always repeated.
Tested on: Fibroblast
Test: Multiplex assay against human fibroblast
Type: toxicity, cell-based
Details: number of replicates 2
Method in brief: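 Phenotypes for tubulin, mitochondrial mass and membrane permeability are expressed as per cents of healthy-nucleus cells. Cells were stained live at seeding with Hoechst33342, BioTracker Green Microtubule Cytoskeleton Dye, MitoTracker Red and Annexin V Alexa Fluor 680, then imaged after compound addition on a CQ1 microscope at 37°C and 5% CO2. Machine-learning gating in CellPathfinder separated Hoechst high-intensity objects from normal cells, divided normal cells by nuclear state (healthy, pyknosed, fragmented) and divided pyknosed cells into mitotic or apoptotic.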

[1] = 12 h, 1 µM, compound concentration 1 uM
[2] = 12 h, 10 µM, compound concentration 10 uM
[3] = 24 h, 1 µM, compound concentration 1 uM
[4] = 24 h, 10 µM, compound concentration 10 uM
[5] = 48 h, 1 µM, compound concentration 1 uM
[6] = 48 h, 10 µM, compound concentration 10 uM

COc1ccc(F)c(F)c1C(=O)c1cnc(NC2CCN(S(C)(=O)=O)CC2)nc1N [RG-547] was tested, and the “Population Apoptotic (%)” value [1] was 48% and 56%, the “Population Fragmented Nuclei (%)” value [1] was 5% and 8% and the “Population Healthy Nuclei (%)” value [1] was 78% and 70%. The “Population Hoechst High Intensity Objects (%)” value [1] was 0%, the “Population Membrane Permeable-Phenotype (%)” value [1] was 2% and 5% and the “Population Mitochondria Different-Phenotype (%)” value [1] was 0%. For the same compound, the “Population Mitotic Cells (%)” value [1] was 51% and 43%, the “Population Normal (%)” value [1] was 100% and the “Population Pyknosed Nuclei (%)” value [1] was 15% and 20%. The “Population Tubulin-Different-Phenotype (%)” value [1] was 2% and 9%, the “Total Cell Count” value [1] was 173 and 188 and the “Population Apoptotic (%)” value [2] was 50% and 56%. For the same compound, the “Population Fragmented Nuclei (%)” value [2] was 13% and 12%, the “Population Healthy Nuclei (%)” value [2] was 73% and 72% and the “Population Hoechst High Intensity Objects (%)” value [2] was 0%. The “Population Membrane Permeable-Phenotype (%)” value [2] was 7% and 5%, the “Population Mitochondria Different-Phenotype (%)” value [2] was 3% and 2% and the “Population Mitotic Cells (%)” value [2] was 50% and 43%. The “Population Normal (%)” value [2] was 99% and 100%, the “Population Pyknosed Nuclei (%)” value [2] was 13% and 15% and the “Population Tubulin-Different-Phenotype (%)” value [2] was 30% and 17%. The “Total Cell Count” value [2] was 192 and 209, the “Population Apoptotic (%)” value [3] was 57% and 67% and the “Population Fragmented Nuclei (%)” value [3] was 9% and 10%. For the same compound, the “Population Healthy Nuclei (%)” value [3] was 77% and 69%, the “Population Hoechst High Intensity Objects (%)” value [3] was 0% and the “Population Membrane Permeable-Phenotype (%)” value [3] was 4% and 5%. The “Population Mitochondria Different-Phenotype (%)” value [3] was 1% and 0%, the “Population Mitotic Cells (%)” value [3] was 42% and 32% and the “Population Normal (%)” value [3] was 100%. The “Population Pyknosed Nuclei (%)” value [3] was 13% and 20%, the “Population Tubulin-Different-Phenotype (%)” value [3] was 7% and the “Total Cell Count” value [3] was 196 and 184. For the same compound, the “Population Apoptotic (%)” value [4] was 61% and 75%, the “Population Fragmented Nuclei (%)” value [4] was 9% and 11% and the “Population Healthy Nuclei (%)” value [4] was 72% and 74%. The “Population Hoechst High Intensity Objects (%)” value [4] was 0%, the “Population Membrane Permeable-Phenotype (%)” value [4] was 7% and 5% and the “Population Mitochondria Different-Phenotype (%)” value [4] was 6% and 4%. For the same compound, the “Population Mitotic Cells (%)” value [4] was 38% and 25%, the “Population Normal (%)” value [4] was 100% and the “Population Pyknosed Nuclei (%)” value [4] was 18% and 13%. The “Population Tubulin-Different-Phenotype (%)” value [4] was 35% and 26%, the “Total Cell Count” value [4] was 194 and 201 and the “Population Apoptotic (%)” value [5] was 44% and 71%. The “Population Fragmented Nuclei (%)” value [5] was 20% and 11%, the “Population Healthy Nuclei (%)” value [5] was 44% and 70% and the “Population Hoechst High Intensity Objects (%)” value [5] was 3% and 0%. The “Population Mitochondria Different-Phenotype (%)” value [5] was 9% and 0%, the “Population Mitotic Cells (%)” value [5] was 55% and 28% and the “Population Normal (%)” value [5] was 96% and 100%. For the same compound, the “Population Pyknosed Nuclei (%)” value [5] was 36% and 17%, the “Population Apoptotic (%)” value [6] was 84% and 68% and the “Population Fragmented Nuclei (%)” value [6] was 8% and 11%. For the same compound, the “Population Healthy Nuclei (%)” value [6] was 62%, the “Population Hoechst High Intensity Objects (%)” value [6] was 0% and the “Population Membrane Permeable-Phenotype (%)” value [6] was 17% and 18%. The “Population Mitochondria Different-Phenotype (%)” value [6] was 2% and 6%, the “Population Mitotic Cells (%)” value [6] was 15% and 31% and the “Population Normal (%)” value [6] was 100%. For the same compound, the “Population Pyknosed Nuclei (%)” value [6] was 28% and 25%, the “Population Tubulin-Different-Phenotype (%)” value [6] was 43% and 38% and the “Total Cell Count” value [6] was 179 and 184.

Cl.Clc1ccc2nsnc2c1NC1=NCCN1 [TIZANIDINE HYDROCHLORIDE] was tested, and the “Population Apoptotic (%)” value [1] was 50% and 48%, the “Population Fragmented Nuclei (%)” value [1] was 10% and the “Population Healthy Nuclei (%)” value [1] was 62%. For the same compound, the “Population Hoechst High Intensity Objects (%)” value [1] was 0%, the “Population Membrane Permeable-Phenotype (%)” value [1] was 4% and 7% and the “Population Mitochondria Different-Phenotype (%)” value [1] was 0%. For the same compound, the “Population Mitotic Cells (%)” value [1] was 49% and 51%, the “Population Normal (%)” value [1] was 100% and the “Population Pyknosed Nuclei (%)” value [1] was 26% and 27%. The “Population Tubulin-Different-Phenotype (%)” value [1] was 10% and 5%, the “Total Cell Count” value [1] was 192 and 172 and the “Population Apoptotic (%)” value [2] was 36%. For the same compound, the “Population Fragmented Nuclei (%)” value [2] was 16% and 15%, the “Population Healthy Nuclei (%)” value [2] was 68% and 70% and the “Population Hoechst High Intensity Objects (%)” value [2] was 0%. The “Population Membrane Permeable-Phenotype (%)” value [2] was 5% and 3%, the “Population Mitochondria Different-Phenotype (%)” value [2] was 3% and 1% and the “Population Mitotic Cells (%)” value [2] was 63%. For the same compound, the “Population Normal (%)” value [2] was 100%, the “Population Pyknosed Nuclei (%)” value [2] was 15% and 13% and the “Population Tubulin-Different-Phenotype (%)” value [2] was 14% and 8%. For the same compound, the “Total Cell Count” value [2] was 194 and 264, the “Population Apoptotic (%)” value [3] was 67% and 56% and the “Population Fragmented Nuclei (%)” value [3] was 9% and 13%. The “Population Healthy Nuclei (%)” value [3] was 60% and 57%, the “Population Hoechst High Intensity Objects (%)” value [3] was 0% and the “Population Membrane Permeable-Phenotype (%)” value [3] was 6%. For the same compound, the “Population Mitochondria Different-Phenotype (%)” value [3] was 1% and 0%, the “Population Mitotic Cells (%)” value [3] was 32% and 44% and the “Population Normal (%)” value [3] was 100%. The “Population Pyknosed Nuclei (%)” value [3] was 29% and 28%, the “Population Tubulin-Different-Phenotype (%)” value [3] was 14% and 8% and the “Total Cell Count” value [3] was 176 and 173. The “Population Apoptotic (%)” value [4] was 71% and 45%, the “Population Fragmented Nuclei (%)” value [4] was 12% and 14% and the “Population Healthy Nuclei (%)” value [4] was 71% and 72%. The “Population Hoechst High Intensity Objects (%)” value [4] was 0%, the “Population Membrane Permeable-Phenotype (%)” value [4] was 6% and 4% and the “Population Mitochondria Different-Phenotype (%)” value [4] was 3% and 1%. For the same compound, the “Population Mitotic Cells (%)” value [4] was 28% and 54%, the “Population Normal (%)” value [4] was 100% and 99% and the “Population Pyknosed Nuclei (%)” value [4] was 15% and 12%. For the same compound, the “Population Tubulin-Different-Phenotype (%)” value [4] was 12% and 8%, the “Total Cell Count” value [4] was 182 and 271 and the “Population Apoptotic (%)” value [5] was 68% and 59%. For the same compound, the “Population Fragmented Nuclei (%)” value [5] was 11% and 15%, the “Population Healthy Nuclei (%)” value [5] was 71% and 63% and the “Population Hoechst High Intensity Objects (%)” value [5] was 0%. The “Population Membrane Permeable-Phenotype (%)” value [5] was 6% and 11%, the “Population Mitochondria Different-Phenotype (%)” value [5] was 0% and the “Population Mitotic Cells (%)” value [5] was 31% and 40%. For the same compound, the “Population Normal (%)” value [5] was 100% and 99%, the “Population Pyknosed Nuclei (%)” value [5] was 17% and 20% and the “Population Tubulin-Different-Phenotype (%)” value [5] was 12% and 3%. For the same compound, the “Total Cell Count” value [5] was 186 and 203, the “Population Apoptotic (%)” value [6] was 72% and 60% and the “Population Fragmented Nuclei (%)” value [6] was 13% and 12%. For the same compound, the “Population Healthy Nuclei (%)” value [6] was 70% and 78%, the “Population Hoechst High Intensity Objects (%)” value [6] was 0% and the “Population Membrane Permeable-Phenotype (%)” value [6] was 5% and 2%. The “Population Mitochondria Different-Phenotype (%)” value [6] was 0%, the “Population Mitotic Cells (%)” value [6] was 27% and 39% and the “Population Normal (%)” value [6] was 100% and 99%. For the same compound, the “Population Pyknosed Nuclei (%)” value [6] was 15% and 8%, the “Population Tubulin-Different-Phenotype (%)” value [6] was 8% and 2% and the “Total Cell Count” value [6] was 193 and 260.

Source: ChEMBL document CHEMBL5303300, “EUbOPEN Chemogenomics Library - Multiplex” (2023)
